Measured values from article PMC6431230 (Proceedings of the National Academy of Sciences of the …, 2019).
Bridge positions count the residues as written; N and C are the ends. Square brackets hold non-standard residues; d marks the D form. Ends that are not written are not given here. Peptide text beside a SMILES is read from it. Orn = NCCC[C@H](N)C(=O)O; Mpa = O=C(O)CCS

Experiments:
ants = test: Effect of injected DMSO on ant survivability; type: in vivo, Camponotus fellah
[1] = molecular target: inotocin receptor (not stated (C. fellah or C. japonicus cDNA cloned)); test: FRET or BRET
inotocin receptor [2] = test: Calcium assay; type: cell-based, Camponotus fellah; conditions: CHO cells expressing inotocin receptor, Fluo-4 cytosolic calcium
[3] = tested on: cuticular hydrocarbons (CHCs); test: Cuticular hydrocarbon quantification after antagonist injection; type: in vivo, Camponotus fellah; conditions: injection of 2 mM atosiban
Procedure, shortened: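 Workers were ice-anesthetized and injected with 1.5 µL into the abdomen through the intersegmental membrane. Dosing was 100 µM test compound in 1% DMSO, or 2 mM of the water-soluble antagonist. Controls were ant saline mixed with the matching solvent (DMSO 1:100; water 1:5). Normal, branched and total cuticular alkanes were then extracted and quantified.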

CYP4G1 expression = test: CYP4G1 expression; type: in vivo, Camponotus fellah; conditions: 24 h
Procedure, shortened: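 Workers were chilled on ice and injected with 1.5 µL into the abdomen through the intersegmental membrane. Controls received ant saline mixed with water (1:10 for 1 mM, 1:5 for 2 mM). RNA was extracted 24 h post-injection. SYBR qRT-PCR on 200 ng total RNA used ef1a/rp2 references and per-experiment average scaling.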

inotocin receptor [4] = test: TR-FRET; type: binding, Camponotus fellah; conditions: 10 nM labeled inotocin ligand, atosiban 1.95 µM to 2 mM
[5] = molecular target: T1, oxytocin receptor (human OXTR) (Homo sapiens, UniProt P30559); test: Calcium assay; type: cell-based
T1 sequence (P30559 1-389): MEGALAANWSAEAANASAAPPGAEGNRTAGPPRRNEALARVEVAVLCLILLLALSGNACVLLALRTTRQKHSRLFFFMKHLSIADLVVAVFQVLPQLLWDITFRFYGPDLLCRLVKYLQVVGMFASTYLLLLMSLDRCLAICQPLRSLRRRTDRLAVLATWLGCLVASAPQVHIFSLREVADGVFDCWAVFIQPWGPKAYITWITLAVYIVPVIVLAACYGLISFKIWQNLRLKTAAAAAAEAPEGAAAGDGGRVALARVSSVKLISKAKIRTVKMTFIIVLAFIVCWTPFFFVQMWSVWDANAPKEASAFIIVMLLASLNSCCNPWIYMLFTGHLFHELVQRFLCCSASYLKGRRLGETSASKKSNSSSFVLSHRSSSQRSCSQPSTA

Question: Which results are given for `C[S+](C)[O-]` [DMSO]?
Answer: Effect on ant survivability (ants; 1% DMSO): no effect on survivability; Effect on ant survivability (ants; 10% DMSO): high lethality

Question: For atosiban (peptide), which IC50 [1] is on record?
Answer: 58.8 µM

Question: How did the “Activation of inotocin receptor” value (inotocin receptor [2]) turn out when “vasopressin (CYFQNCPRG-NH2; disulfide 1-6 (inferred); ends not checked; UniProt P01185 20-28, looked up)” was run?
Answer: not

Question: How did the “Quantity of normal alkanes vs control” value ([3]; P = 0.008) turn out when `CCOc1ccc(C[C@H]2NC(=O)CCSSC[C@@H](C(=O)N3CCC[C@H]3C(=O)N[C@@H](CCCN)C(=O)NCC(N)=O)NC(=O)[C@H](CC(N)=O)NC(=O)[C@H]([C@@H](C)O)NC(=O)[C@H]([C@@H](C)CC)NC2=O)cc1` [atosiban] ([Mpa][dY](Et)ITNCP[Orn]G-NH2; disulfide 1-6 (inferred)) was run?
Answer: reduced quantities

Question: And the “Total quantity of alkanes vs control” value ([3]; P = 0.012)?
Answer: significantly lower

Question: What about the “Quantity of branched alkanes vs control” value ([3]; P = 0.088) of the same molecule?
Answer: tendency for reduced

Question: And the “CYP4G1 expression vs control” value (CYP4G1 expression; 1 mM injected, P = 0.026)?
Answer: significantly down-regulated

Question: And the “CYP4G1 expression vs control” value (CYP4G1 expression; 2 mM injected, P = 0.0002)?
Answer: significantly down-regulated

Question: What about the “IC50, decrease in FRET ratio (binding between inotocin and inotocin receptor)” value (inotocin receptor [4]) of the same molecule?
Answer: 58.8 µM

Question: And the IC50 [5]?
Answer: 0.65 µM
